Screening results deposited in PubChem BioAssay by Broad Institute.
Most compounds without a hit are left out; they make up all but 0.19% or so of the library.
IDH1 R132H inh = inhibitors of human IDH1 R132H | O75874 | IDH1 R132H reductase, diaphorase/resazurin fluorescence, 60 min | inhibition, % at 10 µM | actives 0.18% (n = 70,000); in the data active = inhibition above about 34%;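 also: 0% = DMSO and 100% = no enzyme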
Target sequence (O75874 whole entry R132H): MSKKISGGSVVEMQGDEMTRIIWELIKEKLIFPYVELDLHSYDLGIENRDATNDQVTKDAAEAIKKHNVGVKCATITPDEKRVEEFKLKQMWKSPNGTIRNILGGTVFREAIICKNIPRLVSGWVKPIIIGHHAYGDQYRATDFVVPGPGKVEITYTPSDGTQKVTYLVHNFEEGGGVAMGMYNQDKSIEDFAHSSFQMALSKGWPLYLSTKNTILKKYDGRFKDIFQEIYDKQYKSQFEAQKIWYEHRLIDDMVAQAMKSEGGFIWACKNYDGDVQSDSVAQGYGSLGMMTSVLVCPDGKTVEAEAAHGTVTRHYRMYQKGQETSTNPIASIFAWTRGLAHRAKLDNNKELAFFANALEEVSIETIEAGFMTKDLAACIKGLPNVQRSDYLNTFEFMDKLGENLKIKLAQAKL
KDM4C inh = KDM4C (human) demethylase inhibition; GST-KDM4C 2-372, H3K9me3 peptide, LANCE TR-FRET; actives 0.15% (n = 96,000); inhibition, % at 12.5 µM; Q9H3R0;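 active = mean replicate inhibition above about 25%, with at least 55% of replicates also reaching it, limit read from the data, passing the limit was not always enough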
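Material: GST-tagged GASC-1 (JMJD2C) catalytic fragment, aa 2-372. Input: enzyme final amount 10 nM. Medium: HEPES buffer, pH 7.5, plus ascorbate. Reagent: H3K9me3 peptide substrate, Fe(II), 2-oxoglutarate. Doses: single dose. Times: reaction 30 min RT, detection step 1 h RT. Measured by: LANCE TR-FRET. Evaluation: Fall in 671/618 emission ratio as inhibition.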
* marks the source's active call; other numbers are inactive results; ! = not confirmed by another sample.

`Cc1noc(C)c1NC(=O)Nc1ccc2c(c1)C(=O)N([C@H](C)CO)C[C@@H](C)[C@H](CN(C)S(=O)(=O)c1cn(C)cn1)OCCCC[C@H](C)O2` gave KDM4C inh -1.
`CN(C)C(=O)C[C@@H]1CC[C@H]2[C@@H](COC[C@@H](O)CN2CC2CC2)O1` gave KDM4C inh 0.
Screening CN1C(=O)c2cc(NC(=O)Nc3ccc(Cl)cc3)ccc2OC[C@@H]2O[C@@H](CC(=O)O)CC[C@H]21 returned KDM4C inh 0.
For Cn1c(=O)c2c(nc(NCC(O)CO)n2Cc2ccc(Cl)cc2)n(C)c1=O (centres undefined) the results were IDH1 R132H inh 0.
`O=C(C[C@@H]1C[C@H]2c3cc(NC(=O)NC4CCCCC4)ccc3O[C@H]2[C@@H](CO)O1)NCc1ccccn1` gave IDH1 R132H inh 0 and KDM4C inh -2.
Screening CC(C)[C@@H]1CC[C@@H](C)C[C@@H]1P(=O)(c1ccccc1)c1ccccc1 returned IDH1 R132H inh -2.
`CCS(=O)(=O)NCC[C@@H]1CC[C@H](NC(=O)Nc2cc(Cl)cc(Cl)c2)[C@@H](CO)O1` gave IDH1 R132H inh 0 and KDM4C inh 0.
For O=C(c1cccc(F)c1)N1CC2(C1)[C@H](c1ccccc1)[C@@H](CO)N2C(=O)C1CCCC1 the results were KDM4C inh -1.
Screening N#Cc1cccc(-c2ccc(C3[C@H]4CNC[C@@H]3N4S(=O)(=O)c3ccc(F)cc3)cc2)c1 (some centres undefined) returned KDM4C inh 35*!.
Screening CN(C)c1ccc2c(c1)[C@H]1C[C@H](CC(=O)N3CCCCC3)O[C@@H](CO)[C@H]1O2 returned KDM4C inh 30*.
`C[C@H]1CN([C@@H](C)CO)S(=O)(=O)c2ccc(C#CC3CCCCC3)cc2O[C@H]1CN(C)C(=O)Cc1ccncc1` gave KDM4C inh -1.
`COc1ccc(NC(=O)N[C@H]2CC[C@@H](CCn3cc(C4(O)CCCC4)nn3)O[C@H]2CO)cc1` gave IDH1 R132H inh 0 and KDM4C inh 0.
Screening Cc1ccc(-c2ccc3c(c2)O[C@H](CN(C)Cc2ccncc2)[C@H](C)CN([C@H](C)CO)S3(=O)=O)cc1 returned IDH1 R132H inh 52*.
CN(C)c1ccc2c(c1)[C@@H]1C[C@H](CC(=O)N3CCCCC3)O[C@H](CO)[C@@H]1O2 was read as KDM4C inh 46*.
`COCC(=O)N1[C@H](CO)[C@H](c2ccc(-c3cccc(F)c3)cc2)C12CN(C(=O)C1CC1)C2` gave KDM4C inh 2.
For Cc1ccccc1S(=O)(=O)N1CC[C@@H]2[C@@H](CO)N(C)c3ccc(-c4ccc(F)cc4)cc3[C@@H]21 the results were KDM4C inh -5.
Screening C[C@@H]1CN([C@@H](C)CO)S(=O)(=O)c2ccc(C#CCN(C)C)cc2O[C@H]1CN(C)S(C)(=O)=O returned IDH1 R132H inh 1 and KDM4C inh -1.
C[C@H]1CN([C@@H](C)CO)S(=O)(=O)c2ccc(C#Cc3ccncc3)cc2O[C@@H]1CN(C)S(=O)(=O)c1ccccc1 was read as IDH1 R132H inh 12 and KDM4C inh 28*.
Screening C[C@@H]1CN([C@H](C)CO)C(=O)c2cc(C#Cc3ccncc3)cnc2O[C@@H]1CN(C)Cc1ccncc1 returned KDM4C inh 2.
`CCc1cccc(-n2c(-c3ccco3)nc3c(cnn3-c3ccccc3Cl)c2=O)c1` gave IDH1 R132H inh 46*.
Screening CN1C(=O)c2cc(NC(=O)Nc3ccccc3Cl)ccc2OC[C@H]2O[C@@H](CC(=O)O)CC[C@@H]21 returned KDM4C inh 49*.
`CC(C)CC#Cc1ccc2c(c1)O[C@@H](CN(C)C(=O)Cc1cccnc1)[C@H](C)CN([C@H](C)CO)S2(=O)=O` gave IDH1 R132H inh 38* and KDM4C inh -1.
Screening CC(C)CC#Cc1ccc2c(c1)O[C@H](CN(C)C(=O)Cc1ccncc1)[C@@H](C)CN([C@H](C)CO)S2(=O)=O returned IDH1 R132H inh 5 and KDM4C inh 1.
C[C@@H]1CN([C@H](C)CO)C(=O)c2cc(NC(=O)CCCN(C)C)ccc2O[C@@H](C)CCCCO[C@@H]1CN(C)S(=O)(=O)c1cn(C)cn1 was read as IDH1 R132H inh 3 and KDM4C inh 3.
`COC(=O)C[C@@H]1C[C@@H]2c3cc(N(C)C)ccc3O[C@@H]2[C@H](CO)O1` gave IDH1 R132H inh -3.
COc1ccc(CN(C)C[C@@H]2OCCCC[C@@H](C)Oc3ccc(NS(C)(=O)=O)cc3C(=O)N([C@H](C)CO)C[C@@H]2C)cc1 was read as IDH1 R132H inh 4 and KDM4C inh 0.
`CN(C)c1ccc2c(c1)[C@@H]1C[C@H](CC(=O)NCc3ccc(-c4ccccc4)cc3)O[C@@H](CO)[C@@H]1O2` gave IDH1 R132H inh -5 and KDM4C inh 6.
Screening CC(C)C(C(=O)O)N1C(=O)/C(=C/c2ccccc2)SC1=S (centres undefined) returned IDH1 R132H inh 1.
Screening C[C@H](CO)N1C[C@H](C)[C@H](CN(C)C(=O)Nc2ccc(F)cc2)Oc2ncc(Br)cc2C1=O returned IDH1 R132H inh 34*! and KDM4C inh 4.
Screening CN(C)c1ccc2c(c1)[C@H]1C[C@H](CC(=O)NCC3CC3)O[C@@H](CO)[C@H]1O2 returned IDH1 R132H inh -3 and KDM4C inh 19.
`CN(C)c1ccc2c(c1)[C@H]1C[C@H](CC(=O)NCc3ccccc3)O[C@H](CO)[C@H]1O2` gave IDH1 R132H inh -1 and KDM4C inh 44*.
Screening C[C@@H]1CN([C@H](C)CO)S(=O)(=O)c2ccc(-c3cccc(C(=O)N(C)C)c3)cc2O[C@@H]1CN(C)Cc1ccc2c(c1)OCO2 returned IDH1 R132H inh 0 and KDM4C inh 1.
`C[C@@H]1CN([C@@H](C)CO)C(=O)c2cc(-c3ccncc3)cnc2O[C@@H]1CN(C)S(=O)(=O)c1ccc(F)cc1` gave IDH1 R132H inh 4 and KDM4C inh 2.
`C/C=C/c1ccc2c(c1)O[C@@H](CN(C)CCC)[C@@H](C)CN([C@@H](C)CO)S2(=O)=O` gave IDH1 R132H inh -3 and KDM4C inh 0.
For COC(=O)C[C@H]1C[C@H]2c3cc(N(C)C)ccc3O[C@H]2[C@@H](CO)O1 the results were IDH1 R132H inh -11 and KDM4C inh 36*.
COc1ccccc1C#Cc1cnc2c(c1)C(=O)N([C@@H](C)CO)C[C@H](C)[C@H](CN(C)C)O2 was read as IDH1 R132H inh -1 and KDM4C inh 29*.
`CC(C)CC#Cc1ccc2c(c1)O[C@@H](CN(C)C(=O)Cc1ccncc1)[C@@H](C)CN([C@H](C)CO)S2(=O)=O` gave IDH1 R132H inh 3 and KDM4C inh 3.
Screening CC(C)NC(=O)N(C)C[C@H]1Oc2ccc(NS(=O)(=O)c3cccs3)cc2CC(=O)N([C@@H](C)CO)C[C@H]1C returned IDH1 R132H inh -1 and KDM4C inh -1.
Screening C[C@H](CO)N1C[C@H](C)[C@@H](CN(C)Cc2ccncc2)Oc2ccc(NC(=O)CCCCCC(=O)Nc3ccccc3N)cc2CC1=O returned IDH1 R132H inh 0 and KDM4C inh 1.
`C[C@@H]1CN([C@@H](C)CO)C(=O)c2cc(Br)cnc2O[C@@H]1CN(C)C(=O)Nc1ccc(F)cc1` gave IDH1 R132H inh 0 and KDM4C inh -3.
